Source: PubChem BioAssay
Rin1 Abl inh = inhibitors of human Rin1-Abl protein interaction; P00519+Q13671; TR-FRET Rin1/Abl binding, biochemical; inhibition, % at 7.35 µM; actives 0.4% (n = 360,000); AID 588664; in the data active = inhibition above about 5%, passing the limit was not always enough
LEDGF integ inh = blocks HIV-1 LEDGF/p75-dependent DNA integration. TR-FRET IN-LEDGF/p75 DNA integration, Eu/Cy5. inhibition, % at 3.7 µM. actives 0.64% (n = 370,000). AID 743269;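 active = inhibition above the screen-wide mean plus 3 SD, cut at about 13% in these data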;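 also: signal is the Cy5 over europium emission ratio at 671 and 618 nm; 0% = plate median of compound wells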
UHRF1 binding = human UHRF1 methylated DNA binding inhibitors; Q96T88; actives 0.75% (n = 370,000); UHRF1 binding to methylated oligo, TR-FRET; AID 687016; inhibition, % at 4.4 µM; in the data active = inhibition above about 21%;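 also: UHRF1 SRA domain binding a hemimethylated CpG hairpin DNA probe; 0% = median of test compound wells and 100% = reference inhibitor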
TDP2 inh = blocks human TDP2 phosphodiesterase activity; O95551; actives 0.34% (n = 370,000); inhibition, % at 12.8 µM; AID 720702; recombinant TDP2, T5PNP hydrolysis, p-nitrophenol absorbance 415 nm;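 active = inhibition above the mean of all tested compounds plus 3 SD, set per campaign, cut at about 25% in these data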;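 also: 0% = DMSO with enzyme and 100% = buffer with substrate but no TDP2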
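System – recombinant human TDP2 · Quantity – TDP2 enzyme at 120 nM final · Doses – single concentration, 12.8 µM nominal, with 1% DMSO · Incubation – 2 h at 37 °C · Measured by – epi absorbance of p-nitrophenol freed from T5PNP by hydrolysis · Read-out – % inhibition relative to enzyme-containing and enzyme-free wells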
MBD2 DNA inh = blocks human MBD2 binding to methylated DNA. inhibition, % at 4.4 µM. TR-FRET, MBD2 binding to methylated oligonucleotide. actives 0.31% (n = 370,000). Q9UBB5; in the data active = inhibition above about 13%
Target sequence (Q9UBB5 whole entry, looked up): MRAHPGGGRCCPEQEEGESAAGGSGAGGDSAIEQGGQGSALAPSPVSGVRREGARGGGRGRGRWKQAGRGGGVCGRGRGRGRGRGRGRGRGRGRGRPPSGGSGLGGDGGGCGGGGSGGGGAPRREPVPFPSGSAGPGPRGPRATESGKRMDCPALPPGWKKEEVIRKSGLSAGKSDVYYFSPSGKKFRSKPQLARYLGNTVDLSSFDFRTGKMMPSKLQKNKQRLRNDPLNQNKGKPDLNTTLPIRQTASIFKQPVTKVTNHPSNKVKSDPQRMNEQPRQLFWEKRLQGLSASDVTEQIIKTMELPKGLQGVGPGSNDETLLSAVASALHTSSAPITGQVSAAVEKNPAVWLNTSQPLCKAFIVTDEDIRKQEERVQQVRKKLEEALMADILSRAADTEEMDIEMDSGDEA
Rin1-Abl confirm = Rin1-Abl interaction inhibition confirmation; shares compounds with Rin1 Abl inh; TR-FRET Rin1-Abl binding, purified proteins; inhibition, % at 7.35 µM; actives 49% (n = 1,300); in the data active = inhibition above about 6.5%
GFP quench-1 = quenches GFP fluorescence, counter-screen for Rin1-Abl inhibitors; shares compounds with Rin1 Abl inh; inhibitors/quenchers counterscreen; inhibition, % at 6.75 µM; actives 8.5% (n = 1,300); AID 602125; in the data active = inhibition above about 6.5%;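 also: ABL1-eGFP fusion protein alone without its partner RIN1-SBP; 0% = protein with vehicle and 100% = wells lacking protein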
GFP quench dose = counter-screen for Rin1-Abl inhibitors: GFP quenchers, dose response. GFP fluorescence interference/quenching counterscreen. AID 602182. 230 tested, under 10 active. shares compounds with Rin1 Abl inh. IC50, µM;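 also: ABL1-eGFP fusion protein alone without its RIN1 binding partner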
GFP quench-2 = GFP quenching artifact for Rin1-Abl inhibitor hits | shares compounds with Rin1 Abl inh | GFP fluorescence quenching counterscreen, biochemical | IC50, µM | 25 tested, under 10 active | AID 602397
* hit, by the source's call; / = not tested or not shown. Most compounds without a hit are left out; they make up all but 1.9% or so of the library. Unless noted, no rule for the calls is given here.

SMILES	Rin1 Abl inh	LEDGF integ inh	UHRF1 binding	TDP2 inh	MBD2 DNA inh	Rin1-Abl confirm	GFP quench-1	others
O=C(N[C@@H](Cc1ccccc1)C(=O)OCC(=O)N1CCOCC1)c1cccs1	1	-1	16	-12	3	/	/
CCCCCCCCN1C(=O)[C@@H](CC(=O)NCCCOCCCC)C[C@@]2(C(=O)OC)C1=C[C@H](C(C)C)O[C@@H]2C1CC1	/	-3	-2	-3	1	/	/
O=c1oc2ccccc2n1CCCCCn1c(=O)oc2ccccc21	4.8*	1	5	-2	5	-1	-1
O=C(O)c1cccc2[nH]c(C(F)(F)F)nc12	0	0	-2	6	1	/	/
O=C(/C=C/c1cccnc1)c1cccc(O)c1	8.6*	1	-3	15	-1	10*	0
OCC1OC(n2cnc3c(NCc4ccccc4O)ncnc32)C(O)C1O (configuration not stated)	20*	0	1	4	0	17*	-1	GFP quench dose=>67
Cc1ccccc1-n1c(SCC(=O)NC2CC2)nc2ccccc2c1=O	10*	7	3	-15	-4	0	0
CC(C)n1cc(CN2CCC(C(=O)Nc3cccc(-c4cscn4)c3)CC2)cn1	11*	2	-3	8	1	24*	1	GFP quench dose=>68
C[C@@H]1O[C@@H](OC[C@H]2O[C@@H](Oc3c(-c4ccc(O)c(O)c4)oc4cc(O)cc(O)c4c3=O)[C@H](O)[C@@H](O)[C@@H]2O)[C@H](O)[C@H](O)[C@H]1O	15*	5	-1	-4	-2	21*	2	GFP quench dose=>68
Cc1occc1C(=O)N1CCCC(N2CCN(c3ccccc3F)CC2)C1 (configuration not stated)	11*	-5	-1	-10	-6	-1	0
O=C(Nc1cccc(NC(=O)c2cccs2)c1)c1ccco1	1	0	6	-13	-1	/	/
Cc1ccc(-n2c(SCC(=O)Nc3ccc(S(=O)(=O)Nc4nccs4)cc3)nnc2-c2cccs2)cc1	/	-3	2	-7	-3	/	/
COc1cc(CNCCc2ccccc2F)ccc1OCc1ccc(Cl)nc1	7.5*	-2	0	-1	0	7.2*	-2
COC(=O)C1CN(Cc2ccc(OC)cc2)CCS(=O)(=O)N1Cc1ccc(Cl)cc1 (configuration not stated)	/	-3	-1	-10	-4	/	/
CC1(C)CC(=O)C=C(Nc2ccc(C(=O)O)cc2)C1	-4	2	0	3	4	/	/
Cn1c(=O)c2c(nc(SCCCC#N)n2Cc2c(F)cccc2Cl)n(C)c1=O	7.2*	3	1	8	-5	9.2*	-1
CC(C)n1nnnc1C1(C)CSCC(=O)N1Cc1cccc(F)c1 (configuration not stated)	/	0	-2	4	0	/	/
CC(=O)NC1=NN(C(C)=O)C(C)(c2ccco2)S1 (configuration not stated)	8.7*	-6	3	3	2	-3	1
CC(C)CN1C(=O)C[C@]2(C(=O)N(C)c3ccc(NS(=O)(=O)C4CCCCC4)cc32)C1c1ccccc1 (some centres not stated)	/	1	0	-12	0	/	/
C#CCOC(=O)CCCC(=O)NCCCCCCCC	6.6*	-4	-1	8	-1	0	0
Cc1nc(SCC(=O)Nc2ccccc2Cl)oc1C	-4	-1	-3	-3	1	/	/
CC1NC(=O)NC1CCCCC(=O)O (configuration not stated)	8.1*	0	1	-2	-2	9.0*	0
CN(CCc1ccccc1)C(=O)c1ccc(NC(=O)Cc2ccc(NC(=O)C3CCN(C(=O)C4CCCC4)CC3)cc2)cc1	60*	4	0	-12	-10	68*	1	GFP quench dose=>67;GFP quench-2=>68
